Read-outs that look alike come from different tables or passages of the source. Values belong to the compound of their own block, whether it stands above or below them.
Tests used:
[1] = system: GSK3β; test: In vitro GSK3β kinase assay; type: biochemical; details: for Inhibition of GSK3β: in vitro kinase assay
[2] = system: GSK3β; test: GSK3β surface plasmon resonance; type: binding; details: SPR, peptide 25 µM
[3] = system: adult hippocampal progenitor proliferation in dentate gyrus; type: in vivo, mouse; details: 2 mg/kg every other day for 2 weeks, n=5
[4] = system: DISC1 knockdown AHP cells; test: BrdU incorporation in DISC1 knockdown AHP cells; type: cell-based
How it was run: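 Lentivirus-transduced AHPs (GFP marker) seeded on polyornithine/fibronectin-coated coverslips and pulsed with BrdU (10 µM) in medium for 2 hours. Fixed in 4% paraformaldehyde and immunostained for BrdU. Five random fields and over 500 cells counted per experiment. Read-out is the percentage of GFP-positive cells also BrdU-positive.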

[5] = system: LEF/TCF; test: TCF reporter activity in DISC1 knockdown cells; type: cell-based
[6] = system: neural progenitor proliferation in mouse embryonic brains; test: BrdU labeling in shRNA electroporated embryonic brains; type: in vivo

Inhibition of GSK3β ([1]; 80 µM peptide): did not inhibit
Percent theoretical maximal response [2]: 62%
Compound: Peptide-neg: synthesized peptide from mDISC1 spanning amino acids 40–77 (GYMRSTAGSGIGFLSPAVGMPHPSSAGLTGQQSQHSQS)

Inhibition of GSK3β kinase activity ([1]; data not shown, concentration not given): failed to inhibit
Percent theoretical maximal response [2]: 238%
Compound: DISCtide2: 15-mer peptide that encompasses mDISC1 amino acids 211 to 225 (SFSFIQLSLGAAGER)

Potency of GSK3β inhibition compared with L803-mts ([1]; dose-response curve, n=3): more potently than L803-mts
Dose dependence of inhibition of recombinant GSK3β catalytic activity ([1]; in vitro): dose dependent
Inhibition of GSK3β ([1]; 10 µM peptide): inhibited
Percent theoretical maximal response [2]: 197%
Compound: DISCtide-1: synthesized peptide from mDISC1 spanning amino acids 195 to 238 (PADIASLPGFQDTFTSSFSFIQLSLGAAGERGEAEGCLPSREAE)

The next lines start with the compound.

Compound: Cn1cc(C2=C(c3ccc(Cl)cc3Cl)C(=O)NC2=O)c2ccccc21 [SB-216763]
Number of BrdU positive cells ([3]; DISC1 shRNA-1 injected mice): rescued the reduction in BrdU positive cells
Number of BrdU positive cells ([3]; mice infected with control virus): significantly increased
Cell proliferation evaluated by BrdU incorporation [4]: restored cell proliferation
TCF activity [5]: rescued TCF activity in DISC1 knockdown cells to control levels
BrdU labeling index ([6]; DISC1 shRNA electroporated embryonic brains): rescued the BrdU labeling index
BrdU labeled cells ([6]; control shRNA electroporated mouse embryonic brains): increased BrdU labeled cells

Compound: Cc1c[nH]c(-c2cnc(NCCNc3ccc(C#N)cn3)nc2-c2ccc(Cl)cc2Cl)n1 [CHIR-99021]
TCF activity [5]: rescued TCF activity in DISC1 knockdown cells to control levels
